Source: PMC4015637 (Anticancer research, 2014)
Where two headings read alike, the source gives them in different places.

Tests used:
rat CYP24A1 = biological target: T1, rat CYP24A1 (Rattus norvegicus, UniProt Q09128); test: Metabolism by purified recombinant CYP24A1 in reconstituted system; type: in vitro ADME; settings: phospholipid vesicles, 0.025 mol secosteroid/mol phospholipid, 1 μM rat CYP24A1, 1 h
T1 sequence (Q09128 36-514): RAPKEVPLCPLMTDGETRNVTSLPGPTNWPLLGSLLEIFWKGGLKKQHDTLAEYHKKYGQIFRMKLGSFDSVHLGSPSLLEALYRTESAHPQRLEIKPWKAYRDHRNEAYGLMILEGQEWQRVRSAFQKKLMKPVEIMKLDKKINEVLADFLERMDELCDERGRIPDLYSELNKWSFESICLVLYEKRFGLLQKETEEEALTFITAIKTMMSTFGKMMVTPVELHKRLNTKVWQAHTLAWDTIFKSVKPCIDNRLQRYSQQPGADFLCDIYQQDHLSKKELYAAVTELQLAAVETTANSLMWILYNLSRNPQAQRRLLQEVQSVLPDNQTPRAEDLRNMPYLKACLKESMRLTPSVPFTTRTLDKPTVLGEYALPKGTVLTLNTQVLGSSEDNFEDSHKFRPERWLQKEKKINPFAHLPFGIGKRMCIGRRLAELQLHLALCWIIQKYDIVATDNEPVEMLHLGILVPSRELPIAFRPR
How it was run: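 Reconstituted system: purified recombinant rat CYP24A1 (1 μM), adrenodoxin (15 μM) and adrenodoxin reductase (4 μM). Test compound incorporated into phospholipid vesicles at 0.025 mol secosteroid/mol phospholipid. Incubated 1 h. Products extracted with dichloromethane and resolved by reverse-phase HPLC. Result expressed as percentage conversion of substrate to products and number of products.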

mice = settings: up to 30 μg/kg for three weeks; cited from earlier work
[1] = type: in vitro ADME, human, rat, mouse, monkey, dog
[2] = In vitro metabolic stability in human liver microsomes; type: in vitro ADME; settings: 0.5 μM compound, 1 mg/ml microsomal protein, NADPH, 37°C, n=3, mean±S.D.
How it was run: (§1)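 Pooled liver microsomes (1 mg/ml protein) with 0.5 μM test compound, added from acetonitrile stock, in 0.2 M phosphate pH 7.4 with NADPH-regenerating system (1.3 mM NADP+, 3.3 mM glucose-6-phosphate, 0.4 U/ml G6P dehydrogenase), shaken at 37°C. Samples at 5–120 min quenched in acetonitrile with deuterated internal standard, centrifuged, and analysed by LC-MS/MS for % remaining. Half-life reported; n=3, mean±S.D.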

[3] = In vitro metabolic stability in monkey liver microsomes; type: in vitro ADME; settings: 0.5 μM compound, 1 mg/ml microsomal protein, NADPH, 37°C, n=3, mean±S.D.
How it was run: as §1

male C57/BL6 mice = test: In vivo toxicity study; settings: for calcification in organs / histopathological analysis of the major organs (liver, heart, kidney) / toxicity in vivo (clinical pathology chemistry profile, complete blood count): 60 μg/kg i.p., three weeks
[4] = In vitro metabolic stability in dog liver microsomes; type: in vitro ADME; settings: 0.5 μM compound, 1 mg/ml microsomal protein, NADPH, 37°C, n=3, mean±S.D.
How it was run: as §1

[5] = In vitro metabolic stability in rat liver microsomes; type: in vitro ADME; settings: 0.5 μM compound, 1 mg/ml microsomal protein, NADPH, 37°C, n=3, mean±S.D.
How it was run: as §1

rats = settings: 3 μg/kg for seven consecutive days; cited from earlier work
human CYP27A1 = biological target: T2, human CYP27A1 (Homo sapiens, UniProt Q02318); test: Metabolism by purified recombinant CYP27A1 in reconstituted system; type: in vitro ADME; settings: 50 μM substrate in 0.45% cyclodextrin, 1 μM human CYP27A1, 1 h incubation
T2 sequence (Q02318 34-531): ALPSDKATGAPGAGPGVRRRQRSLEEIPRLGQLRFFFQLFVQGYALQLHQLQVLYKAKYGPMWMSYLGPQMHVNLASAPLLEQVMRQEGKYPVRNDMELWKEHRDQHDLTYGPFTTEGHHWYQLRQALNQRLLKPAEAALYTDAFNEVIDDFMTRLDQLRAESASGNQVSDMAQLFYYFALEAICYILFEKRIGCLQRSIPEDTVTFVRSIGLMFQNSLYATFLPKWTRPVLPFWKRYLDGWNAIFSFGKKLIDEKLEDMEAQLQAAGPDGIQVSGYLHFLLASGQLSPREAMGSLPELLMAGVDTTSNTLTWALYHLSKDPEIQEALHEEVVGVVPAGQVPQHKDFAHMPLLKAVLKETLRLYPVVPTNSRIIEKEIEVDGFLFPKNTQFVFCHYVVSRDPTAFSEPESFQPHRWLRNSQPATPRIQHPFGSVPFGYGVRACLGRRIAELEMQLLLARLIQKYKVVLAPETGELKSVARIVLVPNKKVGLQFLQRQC
How it was run: (§2)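 Reconstituted system: adrenodoxin (15 μM), adrenodoxin reductase (4 μM), purified recombinant human CYP11A1 or CYP27A1 (1 μM). Substrate at 50 μM final, solubilised in 0.45% 2-hydroxypropyl-β-cyclodextrin. Incubation 1 h, extended for some analogs to 2 h (CYP11A1) or 3 h (CYP27A1). Products extracted with dichloromethane and resolved by reverse-phase HPLC. Read-outs are % substrate conversion and number of products.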

human CYP11A1 = biological target: T3, human CYP11A1 (Homo sapiens, UniProt P05108); test: Metabolism by purified recombinant CYP11A1 in reconstituted system; type: in vitro ADME; settings: 50 μM substrate in 0.45% cyclodextrin, 1 μM human CYP11A1, 1 h incubation
T3 sequence (P05108 40-521): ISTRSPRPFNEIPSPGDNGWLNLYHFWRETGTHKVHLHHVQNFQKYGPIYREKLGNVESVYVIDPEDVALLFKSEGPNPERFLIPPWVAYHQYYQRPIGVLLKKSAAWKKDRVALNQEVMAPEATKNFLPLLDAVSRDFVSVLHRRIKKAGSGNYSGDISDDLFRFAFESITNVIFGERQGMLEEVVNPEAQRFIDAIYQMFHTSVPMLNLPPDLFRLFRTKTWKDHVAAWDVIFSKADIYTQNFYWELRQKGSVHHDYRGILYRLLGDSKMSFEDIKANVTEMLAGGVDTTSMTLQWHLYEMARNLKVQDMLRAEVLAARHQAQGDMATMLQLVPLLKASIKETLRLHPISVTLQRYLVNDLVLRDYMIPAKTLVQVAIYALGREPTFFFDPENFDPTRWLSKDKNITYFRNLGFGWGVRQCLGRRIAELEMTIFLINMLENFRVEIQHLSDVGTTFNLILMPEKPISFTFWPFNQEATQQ
How it was run: as §2

[6] = In vitro metabolic stability in mouse liver microsomes; type: in vitro ADME; settings: 0.5 μM compound, 1 mg/ml microsomal protein, NADPH, 37°C, n=3, mean±S.D.
How it was run: as §1

mice or rats = settings: cited from earlier work
[7] = 60 μg/kg i.p. once daily for three weeks

Compound | CYP24A1 No. of different products (at least 2% of total secosteroids) (rat CYP24A1) | half-life in liver microsomes, average of five different species [1] | half-life in liver microsomes, Human [2] | half-life in liver microsomes, Monkey [3] | body weight (male C57/BL6 mice; [7]) | serum calcium (male C57/BL6 mice; [7]) | calcification in organs (male C57/BL6 mice) | histopathological analysis of the major organs (liver, heart, kidney) (male C57/BL6 mice) | toxicity in vivo (clinical pathology chemistry profile, complete blood count) (male C57/BL6 mice) | half-life in liver microsomes, Dog [4] | half-life in liver microsomes, Rat [5] | CYP27A1 No. of different products (at least 2% of total secosteroids) (human CYP27A1) | half-life in liver microsomes, Mouse [6] | also measured
C=C1CC[C@H](O)C/C1=C/C=C1\CCC[C@@]2(C)[C@H]1CC[C@@H]2[C@@](C)(O)CCCC(C)C [20S(OH)D3, 20S-hydroxyvitamin D3] | 3 | 50 min | 60 ± 4 min | 37 ± 1 min | 25 ± 1 g | 8.8 ± 0.66 mg/dL | Calcification was not present | six out of the seven mice treated with 20S(OH)D3 show unremarkable histology | did not show toxicity | 47 ± 1 min | 43 ± 1 min | 3 | 42 ± 2 min | effect on systemic calcium levels (mice): no effect on systemic calcium levels; highest possible dose that does not cause noticeable cytotoxic effects (male C57/BL6 mice; i.p. once daily for three weeks, stated as probable): 60 µg/kg; effect on systemic calcium levels (rats): no effect on systemic calcium levels; CYP11A1 % conversion of substrate to products (human CYP11A1): 21%; CYP11A1 No. of different products (at least 2% of total secosteroids) (human CYP11A1): 3
C=C1CC[C@H](O)C/C1=C/C=C1\CCC[C@@]2(C)C1CC[C@@H]2[C@@](C)(O)CCCC(C)C (stereo partly drawn) [20R(OH)D3, 20R-hydroxyvitamin D3] | 4 | 30 min | 34 ± 2 min | 15 ± 1 min | 25 ± 1 g | 8.6 ± 0.77 mg/dL | Calcification was not present | unremarkable histology | did not show toxicity | 21 ± 2 min | 19 ± 3 min | 3 | 25 ± 1 min | CYP27A1 % conversion of substrate to products (human CYP27A1): 90%
C=C1CC[C@H](O)C/C1=C/C=C1\CCC[C@]2(C)[C@@H]([C@H](C)CCCC(C)(C)O)CC[C@@H]12 [25(OH)D3, 25-hydroxyD3] | – | – | – | – | – | – | – | – | – | – | – | – | – | dose reported to generate hypercalcemia (mice or rats; in vivo): ≥ 1 µg/kg
C=C1/C(=C\C=C2/CCC[C@]3(C)[C@@H]([C@H](C)CCCC(C)(C)O)CC[C@@H]23)C[C@@H](O)C[C@@H]1O [1,25(OH)2D3, 1,25-dihydroxy vitamin D3, reference compound] | – | – | – | – | – | – | – | – | – | – | – | – | – | body weight (male C57/BL6 mice; 2 μg/kg i.p. once daily for three weeks): 21 ± 1 g; serum calcium (male C57/BL6 mice; 2 μg/kg i.p. once daily for three weeks, positive control): 14.6 ± 0.48 mg/dL; dose reported to generate hypercalcemia (mice or rats; mice (ref 37) or rats (ref 20)): ≥ 1 µg/kg
